From ChEMBL document CHEMBL3120143, “Use of 2'-spirocyclic ethers in HCV nucleoside design” (J Med Chem, 2014) come the findings set out here.

Each structure is given as a SMILES string. Calls of active or inactive are those of the source. The rule behind the calls is not given here. Bounds are passed on as bounds.

The nature of data set [1]: Cytotoxicity against human Lunet cells expressing ET subgenomic replicon after 4 days by Celltitre-Glo assay. The data set is classed as cell-based. An outline of the steps: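 ET-Lunet replicon cells, 3000 cells/well, incubated 4 days with serially diluted compound; proliferation/viability by CellTiter-Glo luminescence; CC50 = concentration giving 50% inhibition, curve-fitted.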

For data set [2], the system named is Hepatitis C virus. The data set is described as follows: Antiviral activity against HCV genotype 1b infected in human ET-Lunet cells assessed as inhibition of HCV RNA replication after 4 days by firefly luciferase reporter gene assay. The note with it: 96 h. The data set is classed as functional, organism-based, Hepacivirus hominis. An outline of the steps: (§1)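 ET-Lunet cells carrying genotype 1b replicon seeded at 3000 cells/well, exposed 4 days to serially diluted compound; HCV RNA replication read as firefly luciferase luminescence (Bright-Glo). EC50 taken as concentration giving 50% inhibition, from curve fitting.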
On the technique in general: Reporter assays use an easily measured gene product as a stand-in for the process of interest.

Data set [3] in a line: Inhibition of HCV genotype 1b wild type recombinant NS5B RNA dependent RNA polymerase using IRES RNA as substrate after 30 mins by radioactive assay in presence of [alpha32p]UTP. Also on record: species or system Hepatitis C virus subtype 1b. Summed up:
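Recombinant genotype 1b NS5B (wild-type or S282T), 40 ng/μL, with 20 ng/μL genotype 1b (−) IRES RNA template. Mix holds 5 μM each of the four natural ribonucleotides plus [α-³²P]UTP, RNase inhibitor 1 unit/μL, 5 mM MgCl₂ and 2 mM DTT in 50 mM Hepes pH 7.5. Incubated at 27 °C for 30 min, then stopped with EDTA/NaCl/citrate. Radioactive RNA product quantified and IC50 fitted.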

In data set [4] the test system is Hepatitis C virus. The data set is described as follows: Antiviral activity against HCV genotype 1b infected in human ET-Lunet cells assessed as inhibition of HCV RNA replication up to 100 uM after 4 days by firefly luciferase reporter gene assay. It counts as functional, organism-based. The settings on record: Hepacivirus hominis. Summed up:
as §1

In data set [5] the target is RNA-directed RNA polymerase (Hepacivirus hominis, UniProt O39930, S282T). The data set is described as follows: Inhibition of HCV genotype 1b recombinant NS5B RNA dependent RNA polymerase S282T mutant using IRES RNA as substrate after 30 mins by radioactive assay in presence of [alpha32p]UTP. On the set-up: species or system Hepatitis C virus subtype 1b.
Chain of RNA-directed RNA polymerase (O39930 entry or part of it S282T): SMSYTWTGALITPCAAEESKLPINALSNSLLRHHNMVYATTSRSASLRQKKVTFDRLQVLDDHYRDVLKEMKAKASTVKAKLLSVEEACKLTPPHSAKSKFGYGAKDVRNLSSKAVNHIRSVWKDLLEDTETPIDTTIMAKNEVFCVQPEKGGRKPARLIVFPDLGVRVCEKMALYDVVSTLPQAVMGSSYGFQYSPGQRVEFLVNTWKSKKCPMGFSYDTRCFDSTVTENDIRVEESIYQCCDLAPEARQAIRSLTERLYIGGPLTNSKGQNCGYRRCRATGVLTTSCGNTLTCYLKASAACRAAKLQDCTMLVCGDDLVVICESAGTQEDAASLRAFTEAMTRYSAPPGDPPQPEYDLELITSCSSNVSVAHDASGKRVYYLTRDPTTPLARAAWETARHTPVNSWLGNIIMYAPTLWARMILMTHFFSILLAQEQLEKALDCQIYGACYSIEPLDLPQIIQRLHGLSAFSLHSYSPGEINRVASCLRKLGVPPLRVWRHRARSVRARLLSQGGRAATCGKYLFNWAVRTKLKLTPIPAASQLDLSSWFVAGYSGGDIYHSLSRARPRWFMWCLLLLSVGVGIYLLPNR

Take `Nc1ccn([C@@H]2O[C@H](CO)[C@@H](O)[C@@]23CCCO3)c(=O)n1`: the CC50 (as a rule, the concentration at which the toxic effect on the cells reaches its halfway point) at 96 h in data set [1] is > 100 µM. Moreover, the EC50 (usually the concentration that produces a half-maximal response) with Hepatitis C virus [2] is > 100 µM.

In the case of `O=c1ccn([C@@H]2O[C@H](CO)[C@@H](O)[C@@]23CCO3)c(=O)[nH]1`, the CC50 at 96 h in data set [1] was > 100 µM. Besides, in the data set with Hepatitis C virus [2], the EC50 was > 100 µM.

On to `COc1nc(N)nc2c1ncn2[C@@H]1O[C@H](CO[P@](=O)(N[C@@H](C)C(=O)OCc2ccccc2)Oc2ccccc2)[C@@H](O)[C@]12CCO2`, for which the CC50 at 96 h in data set [1] was > 20 µM. In addition, the EC50 in the data set with Hepatitis C virus [2] was found to be 11.7 µM.

Consider `Nc1ccn([C@@H]2O[C@H](CO)[C@@H](O)[C@]23CCO3)c(=O)n1`, for which the CC50 at 96 h in data set [1] was > 100 µM. Also, in the data set on Hepatitis C virus [2], the EC50 came to 56.6 µM.

`CCCCOC(=O)[C@H](C)N[P@@](=O)(OC[C@H]1O[C@@H](n2cnc3c(OC)nc(N)nc32)[C@@]2(CCO2)[C@@H]1O)Oc1ccccc1`: the CC50 at 96 h in data set [1] is > 20 µM. Besides, the EC50 in the data set with Hepatitis C virus [2] was found to be 3.1 µM.

As to `COc1nc(N)nc2c1ncn2[C@@H]1O[C@H](CO[P@](=O)(N[C@@H](C)C(=O)OCC(C)(C)C)Oc2ccccc2)[C@@H](O)[C@]12CCO2`, in data set [1], the CC50 at 96 h was > 20 µM. In addition, the EC50 in the data set with Hepatitis C virus [2] is 9.31 µM.

In the case of `CC(C)OC(=O)[C@H](C)NP(=O)(OC[C@H]1O[C@@H](n2ccc(N)nc2=O)[C@@]2(CCO2)[C@@H]1O)Oc1ccccc1` (stereo partly drawn), in data set [1], the CC50 at 96 h is > 100 µM. Moreover, the EC50 in the data set with Hepatitis C virus [2] amounted to 16.7 µM.

Consider `Nc1ccn([C@@H]2O[C@H](CO)[C@@H](O)[C@@]23CCO3)c(=O)n1`, for which the CC50 at 96 h in data set [1] is > 100 µM. For the same compound, the EC50 in the data set with Hepatitis C virus [2] was > 100 µM.

With `Nc1ccn([C@@H]2O[C@H](CO)[C@@H](O)[C@]23CCCO3)c(=O)n1`, the CC50 at 96 h in data set [1] was > 100 µM. In the data set on Hepatitis C virus [2], the EC50 was > 100 µM.

Regarding `O=c1ccn([C@@H]2O[C@H](CO)[C@@H](O)[C@]23CCCO3)c(=O)[nH]1`, the CC50 at 96 h in data set [1] is > 100 µM. For the same compound, in the data set on Hepatitis C virus [2], the EC50 was > 100 µM.

Take `COC(=O)[C@H](C)NP(=O)(OC[C@H]1O[C@@H](n2ccc(=O)[nH]c2=O)[C@]2(CCCO2)[C@@H]1O)Oc1ccccc1` (mixture of isomers): the CC50 at 96 h in data set [1] is > 100 µM. Besides, the EC50 with Hepatitis C virus [2] came out at 20.6 µM.

In the case of `COC(=O)[C@H](C)NP(=O)(OC[C@H]1O[C@@H](n2ccc(=O)[nH]c2=O)[C@@]2(CCO2)[C@@H]1O)Oc1ccccc1` (mixture of isomers), the CC50 at 96 h in data set [1] is > 100 µM. In the data set with Hepatitis C virus [2], the EC50 was 16.7 µM.

Regarding `O=c1ccn([C@@H]2O[C@H](CO)[C@@H](O)[C@]23CCO3)c(=O)[nH]1`, the CC50 at 96 h in data set [1] was > 100 µM. Further, the EC50 in the data set with Hepatitis C virus [2] was > 100 µM.

Regarding `COc1nc(N)nc2c1ncn2[C@@H]1O[C@H](CO[P@@](=O)(N[C@@H](C)C(=O)OCC(C)(C)C)Oc2ccccc2)[C@@H](O)[C@]12CCO2`, in data set [1], the CC50 at 96 h is > 20 µM. The EC50 with Hepatitis C virus [2] stood at 1.02 µM.

For the compound `Nc1ccn([C@@H]2O[C@H](COP(=O)(O)OP(=O)(O)OP(=O)(O)O)[C@@H](O)[C@@]23CCO3)c(=O)n1`, the IC50 (usually the midpoint of a concentration-inhibition curve) in data set [3] is > 100 µM.

As for `COc1nc(N)nc2c1ncn2[C@@H]1O[C@H](COP(=O)(N[C@@H](C)C(=O)OCC(C)(C)C)Oc2cccc3ccccc23)[C@@H](O)[C@]12CCO2` (mixture of isomers), in data set [1], the CC50 at 96 h is > 20 µM. Moreover, the EC50 in the data set on Hepatitis C virus [2] is 0.31 µM.

As for `COC(=O)[C@H](C)NP(=O)(OC[C@H]1O[C@@H](n2ccc(=O)[nH]c2=O)[C@@]2(CCCO2)[C@@H]1O)Oc1ccccc1` (mixture of isomers), the CC50 at 96 h in data set [1] was > 100 µM. Besides, the EC50 in the data set on Hepatitis C virus [2] was found to be 28.3 µM.

With `Nc1nc2c(ncn2[C@@H]2O[C@H](CO)[C@@H](O)[C@]23CCO3)c(=O)[nH]1`, in the data set on Hepatitis C virus [4], the inhibition entry is “inactive”.

On to `O=c1ccn([C@@H]2O[C@H](COP(=O)(O)OP(=O)(O)OP(=O)(O)O)[C@@H](O)[C@]23CCO3)c(=O)[nH]1`, for which the IC50 in data set [5] was > 100 µM; in data set [3], 39.4 µM.

As to `COc1nc(N)nc2c1ncn2[C@@H]1O[C@H](CO[P@](=O)(N[C@@H](C)C(=O)OC(C)C)Oc2ccccc2)[C@@H](O)[C@]12CCO2`, in data set [1], the CC50 at 96 h was > 20 µM. Also, the EC50 with Hepatitis C virus [2] was 4.52 µM.

Regarding `O=c1ccn([C@@H]2O[C@H](COP(=O)(O)OP(=O)(O)OP(=O)(O)O)[C@@H](O)[C@@]23CCCO3)c(=O)[nH]1`, in data set [3], the IC50 is > 100 µM.

Take `COC(=O)[C@H](C)NP(=O)(OC[C@H]1O[C@@H](n2cnc3c(OC)nc(N)nc32)[C@@]2(CCO2)[C@@H]1O)Oc1ccccc1` (mixture of isomers): in data set [1], the CC50 at 96 h is > 20 µM. Moreover, the EC50 in the data set with Hepatitis C virus [2] came to 7.16 µM.

Turning to `Nc1ccn([C@@H]2O[C@H](COP(=O)(O)OP(=O)(O)OP(=O)(O)O)[C@@H](O)[C@]23CCO3)c(=O)n1`, the IC50 in data set [5] is > 100 µM; in data set [3], 8.48 µM.

`COc1nc(N)nc2c1ncn2[C@@H]1O[C@H](CO)[C@@H](O)[C@]12CCO2`: in the data set on Hepatitis C virus [4], the inhibition entry was “inactive”.

On to `COc1nc(N)nc2c1ncn2[C@@H]1O[C@H](COP(=O)(O)OP(=O)(O)OP(=O)(O)O)[C@@H](O)[C@@]1(C)F`, for which the half-inhibitory concentration (IC50) in data set [5] is 5.31 µM; in data set [3] it was 4.2 µM.

Consider `COc1nc(N)nc2c1ncn2[C@@H]1O[C@H](CO[P@@](=O)(N[C@@H](C)C(=O)OC(C)C)Oc2ccccc2)[C@@H](O)[C@]12CCO2`, for which the CC50 at 96 h in data set [1] is > 20 µM. The concentration giving a half-maximal response (EC50) in the data set on Hepatitis C virus [2] stood at 0.0045 µM.

For `Nc1nc2c(ncn2[C@@H]2O[C@H](COP(=O)(O)OP(=O)(O)OP(=O)(O)O)[C@@H](O)[C@]23CCO3)c(=O)[nH]1`, the IC50 in data set [5] is 10.4 µM; in data set [3], 9.5 µM.

With `Nc1ccn([C@@H]2O[C@H](COP(=O)(O)OP(=O)(O)OP(=O)(O)O)[C@@H](O)[C@]23CCCO3)c(=O)n1`, the IC50 in data set [5] is > 100 µM; in data set [3] it was 45.3 µM.

Consider `Nc1ccn([C@@H]2O[C@H](COP(=O)(O)OP(=O)(O)OP(=O)(O)O)[C@@H](O)[C@@]23CCCO3)c(=O)n1`, for which the IC50 in data set [3] was > 100 µM.

Consider `CCCCOC(=O)[C@H](C)N[P@](=O)(OC[C@H]1O[C@@H](n2cnc3c(OC)nc(N)nc32)[C@@]2(CCO2)[C@@H]1O)Oc1ccccc1`, for which, in data set [1], the half-maximal cytotoxic concentration (CC50) at 96 h was > 20 µM. For the same compound, the 50% effective concentration (EC50) in the data set with Hepatitis C virus [2] was 0.27 µM.

As to `C[C@@]1(F)[C@H](O)[C@@H](CO)O[C@H]1n1ccc(N)nc1=O`, the figures for the IC50 in data set [5] and in data set [3] were 56.7 µM and 8.41 µM, respectively.

On to `COc1nc(N)nc2c1ncn2[C@@H]1O[C@H](CO[P@@](=O)(N[C@@H](C)C(=O)OCC(C)C)Oc2ccccc2)[C@@H](O)[C@]12CCO2`, for which, in data set [1], the CC50 at 96 h is > 20 µM. Also, the EC50 in the data set with Hepatitis C virus [2] turned out to be 0.57 µM.

For the compound `COc1nc(N)nc2c1ncn2[C@@H]1O[C@H](CO[P@](=O)(N[C@@H](C)C(=O)OCC(C)C)Oc2ccccc2)[C@@H](O)[C@]12CCO2`, the CC50 at 96 h in data set [1] is > 20 µM. Further, the EC50 in the data set on Hepatitis C virus [2] is 4.42 µM.

Consider `O=c1ccn([C@@H]2O[C@H](CO)[C@@H](O)[C@@]23CCCO3)c(=O)[nH]1`, for which the CC50 at 96 h in data set [1] was > 100 µM. In the data set on Hepatitis C virus [2], the EC50 was determined as 14.9 µM.

Regarding `COc1nc(N)nc2c1ncn2[C@@H]1O[C@H](CO[P@](=O)(N[C@@H](C)C(=O)OC2CCCC2)Oc2ccccc2)[C@@H](O)[C@]12CCO2`, the CC50 at 96 h in data set [1] is > 20 µM. For the same compound, in the data set on Hepatitis C virus [2], the EC50 turned out to be 0.67 µM.

For `COc1nc(N)nc2c1ncn2[C@@H]1O[C@H](CO[P@@](=O)(N[C@@H](C)C(=O)OC2CCCC2)Oc2ccccc2)[C@@H](O)[C@]12CCO2`, in data set [1], the CC50 at 96 h is > 20 µM. For the same compound, in the data set with Hepatitis C virus [2], the EC50 is 0.45 µM.

As for `COc1nc(N)nc2c1ncn2[C@@H]1O[C@H](CO[P@@](=O)(N[C@@H](C)C(=O)OCc2ccccc2)Oc2ccccc2)[C@@H](O)[C@]12CCO2`, the CC50 at 96 h in data set [1] is > 20 µM. Besides, the EC50 in the data set on Hepatitis C virus [2] was determined as 8.65 µM.

As to `CCOC(=O)[C@H](C)N[P@](=O)(OC[C@H]1O[C@@H](n2cnc3c(OC)nc(N)nc32)[C@@]2(CCO2)[C@@H]1O)Oc1ccccc1`, the CC50 at 96 h in data set [1] is > 20 µM. In addition, in the data set with Hepatitis C virus [2], the EC50 is 0.86 µM.

In the case of `COC(=O)[C@H](C)NP(=O)(OC[C@H]1O[C@@H](n2ccc(=O)[nH]c2=O)[C@]2(CCO2)[C@@H]1O)Oc1ccccc1` (mixture of isomers), in data set [1], the CC50 at 96 h is > 100 µM. In addition, the EC50 in the data set with Hepatitis C virus [2] stood at 28.5 µM.
